The record followed here is ChEMBL document CHEMBL4513216, “Probing the Open Global Health Chemical Diversity Library for Multistage-Active Starting Points for Next-Generation Antimalarials” (ACS Infect Dis, 2020).

The nature of this data set: Toxicity liver stage against HepG2, at 10uM. On the set-up: test concentration 10 uM, cell line HepG2-A16-CD81EGFP. Format: cell-based. The following applies: human, HepG2-A16-CD81EGFP cells; read-out: INHIBITION
In a few lines: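 Uninfected HepG2-A16-CD81EGFP cells, 3 × 10^3 per well, 1536-well, plated on prespotted compound at 10 μM final, parasite-free screening media added to match infected plates; puromycin 10 μM positive, DMSO 0.5% negative; run in parallel with 48 h PbLuc assay at 37 °C, 5% CO2; viability by CellTiter-Glo luminescence, normalized to controls.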
`Cc1cc(C2CCCN2CCCc2nc3ccccc3o2)on1` (stereo unspecified): the cytotoxicity at 10 µM was -5.58%.

Turning to `CC(C)NC(=O)NC[C@H]1OC[C@@H](NCc2ccncc2)[C@@H]1O`, the cytotoxicity at 10 µM was -4.07%.

`C[C@@H](NC(=O)c1cccn1C)c1c(-c2ccc(Cl)cc2)noc1C(=O)O`: the cytotoxicity at 10 µM turned out to be 3%.

Consider `Cn1nnc(NCc2ccc(OCc3ccc(Cl)cc3)cc2)n1`, for which the cytotoxicity at 10 µM is -2.56%.

In the case of `O=C(NCCCN1CCCC1=O)c1ccc(-n2ccc3ccccc32)s1`, the cytotoxicity at 10 µM was 6.69%.

Turning to `CC(C)(C)S(=O)(=O)c1ccc(N2CCN(c3ccccn3)CC2)nn1`, the cytotoxicity at 10 µM is -3.3%.

In the case of `COCCNC(=O)NCCS(=O)(=O)N1CCN(c2cccc(C)c2)CC1`, the cytotoxicity at 10 µM amounted to 4.31%.

For the compound `CCS(=O)(=O)N1CCC2(CC1)CN(C(=O)N(C)C)Cc1ccccc12`, the cytotoxicity at 10 µM came out at 2.67%.

As to `Cc1cccc(CN2CCCC23CCNC3)n1` (stereo unspecified), the cytotoxicity at 10 µM amounted to 4.82%.

On to `CCOCC(=O)N1CCC2(CC1)CN(Cc1cccnc1)C(=O)CO2`, for which the cytotoxicity at 10 µM was -0.125%.

Consider `COc1ccc(CN2CCO[C@H]3CN(C(=O)C4CC4)CC[C@H]3C2=O)cc1`, for which the cytotoxicity at 10 µM is -147%.

For `O=C(NC1CCC1)C1CCC2(CN(C(=O)c3ccco3)C2)O1` (stereo unspecified), the cytotoxicity at 10 µM is -144%.

For `Cc1ccc(N2CCC3(CCN(C(=O)C4CCOC4)CC3)CC2)nn1` (stereo unspecified), the cytotoxicity at 10 µM was -0.28%.

Consider `CCN(CC)Cc1cnc2n1CCN(C1CCOC1)CC2` (stereo unspecified), for which the cytotoxicity at 10 µM was -146%.

Consider `CN1CCN(Cc2cn3c(n2)CN(CC2CC2)CC3)CC1`, for which the cytotoxicity at 10 µM was -119%.

`CCOCC1CN(Cc2ccco2)Cc2ccnn2C1` (stereo unspecified): the cytotoxicity at 10 µM was -149%.

Regarding `COc1cc(CCO)c(OC)c2c1OCO2`, the cytotoxicity at 10 µM is -5.6%.

`O=C(CC1Cn2ncnc2NC1=O)Nc1ccccc1` (stereo unspecified): the cytotoxicity at 10 µM is 6.11%.

With `O=C(NC1CCCC1)c1cc(Sc2ncccn2)ccn1`, the cytotoxicity at 10 µM was -12.3%.

In the case of `CNc1cncc(C2CCCN2S(=O)(=O)c2ccccc2)n1` (stereo unspecified), the cytotoxicity at 10 µM is -22%.

In the case of `CC(NC(=O)c1cnccn1)c1nnc2ccccn12` (stereo unspecified), the cytotoxicity at 10 µM was 5.1%.

In the case of `Cc1cnn(-c2ccc(S(=O)(=O)N(C)CC(F)F)cc2F)c1`, the cytotoxicity at 10 µM is 9.75%.

Consider `CC(C(=O)N1CCCC1)S(=O)(=O)Cc1nc(C(C)(C)C)no1` (stereo unspecified), for which the cytotoxicity at 10 µM was 8.18%.

With `CC(C)(C)CC(=O)N1CCc2sccc2C1`, the cytotoxicity at 10 µM is 3.61%.

For the compound `CCCc1c(C(=O)N2CCN(c3ncccn3)CC2)cnn1C`, the cytotoxicity at 10 µM amounted to 3.38%.

Take `COc1cc(CO)ccc1OCc1nc(C(C)C)no1`: the cytotoxicity at 10 µM came to 6.3%.

Regarding `COC(=O)c1cccc(S(=O)(=O)Nc2ncc(C)s2)c1`, the cytotoxicity at 10 µM amounted to 0.158%.

On to `Cc1ccc(-c2nnn(CCN3C(=O)CCC3=O)n2)cc1`, for which the cytotoxicity at 10 µM worked out at 1.33%.

Consider `COC(=O)C1CCN(C(=O)Cn2ccc(-c3ccsc3)n2)CC1`, for which the cytotoxicity at 10 µM is -6.58%.

Regarding `Cc1nnc(NC(=O)N2CCC(N3CCCCC3)CC2)s1`, the cytotoxicity at 10 µM worked out at 7.15%.

On to `CS(=O)(=O)c1cccc(S(=O)(=O)NC(=O)c2cscn2)c1`, for which the cytotoxicity at 10 µM amounted to 1.33%.

For the compound `CCc1nnc2n1CCN(C(=O)C(C)Oc1ccc(C#N)cc1)C2` (stereo unspecified), the cytotoxicity at 10 µM is -7.04%.

Regarding `CCN(CC)C(=O)CS(=O)(=O)c1cc(OC)c(OC)cc1C`, the cytotoxicity at 10 µM is -2.58%.

For the compound `CCC(C)S(=O)(=O)N(Cc1ccco1)Cc1ccccc1O` (stereo unspecified), the cytotoxicity at 10 µM stood at 9.99%.

As to `Cc1csc(C(C)(C)NCc2ncc(-c3ccc(F)cc3)o2)n1`, the cytotoxicity at 10 µM came to 8.27%.

As to `NC(=O)CC1CCN(CC(O)c2ccc(Br)cc2)CC1` (stereo unspecified), the cytotoxicity at 10 µM was -7.74%.

For `CCn1c(C)nnc1CN(C)C1CCN(Cc2ccon2)C1` (stereo unspecified), the cytotoxicity at 10 µM stood at 0.793%.

Regarding `Cn1nc2c(cc1=O)CN(CC(=O)Nc1nncs1)CC2`, the cytotoxicity at 10 µM was -9.55%.

As to `CC(C)NC(=O)CCNC(=O)Nc1cccc(-c2nccn2C)c1`, the cytotoxicity at 10 µM was -1.39%.

Consider `CC(C)c1cnc(CN(C)C2CCN(CCc3ccncc3)C2)o1` (stereo unspecified), for which the cytotoxicity at 10 µM was -0.296%.

For the compound `OCC(O)CSCc1nnc(-c2ccc(Cl)cc2)o1` (stereo unspecified), the cytotoxicity at 10 µM was 10.8%.

Consider `CN(Cc1ccco1)C(=O)NCC(c1cccs1)N(C)C` (stereo unspecified), for which the cytotoxicity at 10 µM stood at 4.38%.

Consider `O=C(Cc1cnn(-c2ccccc2)n1)NC1CCOCC1`, for which the cytotoxicity at 10 µM is -9.72%.

Turning to `CCC1CN(C(=O)c2[nH]nc(C)c2Br)CCO1` (stereo unspecified), the cytotoxicity at 10 µM was -3.22%.

As for `O=C(NC1CCN(c2ncccn2)CC1)c1cc2c([nH]c1=O)CCC2`, the cytotoxicity at 10 µM is 1.28%.

For `Cc1nn(C)c(C)c1CC(C)NC(=O)NCc1ccoc1C` (stereo unspecified), the cytotoxicity at 10 µM was 0.43%.

With `CC(C)CNC(=O)CSc1nnc(OC(C)C)s1`, the cytotoxicity at 10 µM came to 1.97%.

For the compound `CCN(C)CC1CCN(C(=O)Nc2ccc(C)cc2)C1` (stereo unspecified), the cytotoxicity at 10 µM came to 2.89%.

`CSC1(CNC(=O)c2cccc(-n3cccn3)c2)CCOCC1`: the cytotoxicity at 10 µM is -2.44%.

For `CC(NCC(F)(F)F)c1ccc(S(C)(=O)=O)c(F)c1` (stereo unspecified), the cytotoxicity at 10 µM turned out to be 1.79%.

With `Cc1nn(CCO)c(C)c1CNC1CCC(C)(C)c2ccccc21` (stereo unspecified), the cytotoxicity at 10 µM was -3.34%.

With `CC(c1cccnc1)N(C)Cc1csc(-c2ccccn2)n1` (stereo unspecified), the cytotoxicity at 10 µM is -10.4%.

In the case of `Cc1cc(C)n(CC(C)CNC(=O)[C@@H](C)NC(=O)OC(C)(C)C)n1` (stereo partly specified), the cytotoxicity at 10 µM is -4.25%.

For `Cc1ccc2nc(C(=O)N3C[C@@H](C(=O)O)[C@H](c4ccccc4)C3)cn2c1`, the cytotoxicity at 10 µM stood at 5.96%.

Turning to `Cc1ccc2nc(CN3CCN(C4CCCCC4)C(=O)C3)cc(O)c2c1`, the cytotoxicity at 10 µM was determined as 12.9%.

Turning to `NC(=O)c1cncc(N2CCN(Cc3cccc4nsnc34)CC2)n1`, the cytotoxicity at 10 µM was determined as 8.15%.

For `COCc1ncc(CN2CCC3(CCNC(=O)CC3)CC2)cn1`, the cytotoxicity at 10 µM was -147%.

As to `CN(C)CC1(O)CCCN(C(=O)CCn2cc(Cl)cn2)C1` (stereo unspecified), the cytotoxicity at 10 µM is -138%.

In the case of `COCC(=O)NCc1cc2n(n1)CCCN(Cc1ccccc1SC)C2`, the cytotoxicity at 10 µM is 2.04%.

`COc1cccc(Cl)c1C(C(=O)O)N1CCC(Cn2cccn2)CC1` (stereo unspecified): the cytotoxicity at 10 µM was -12.5%.

For `CC(C)C1CN(c2nccc(N)n2)CCC(=O)N1Cc1ccc(F)cc1` (stereo unspecified), the cytotoxicity at 10 µM was -5.04%.

Regarding `Cc1nn(C)c2nc(N3CCNC(=O)C3C(C)C)sc12` (stereo unspecified), the cytotoxicity at 10 µM was -10%.

Turning to `CN(C)C(=O)c1ccc2c(c1)N(C)C(CC(=O)NCCOCCO)CO2` (stereo unspecified), the cytotoxicity at 10 µM was -7.96%.

With `COc1ccc(CCN)cc1-c1ccc(S(C)(=O)=O)cc1`, the cytotoxicity at 10 µM is -6.23%.

In the case of `O=c1cc(CN2CCCCC2c2cccc(F)c2)[nH]c2ncnn12` (stereo unspecified), the cytotoxicity at 10 µM was -3.46%.

With `Cc1nc2c(c(NC(C)c3nnn[nH]3)n1)Cc1ccccc1OC2` (stereo unspecified), the cytotoxicity at 10 µM is 1.07%.

On to `CCn1cc(C(=O)N2CCCC3(CCC(=O)N(CCC(C)C)C3)C2)cn1` (stereo unspecified), for which the cytotoxicity at 10 µM is -1.19%.

For the compound `CC(=O)C1(c2ccccc2)CCN(C(=O)C2CNCCO2)CC1` (stereo unspecified), the cytotoxicity at 10 µM was -3.73%.

As to `O=C(c1cncc(N2CCCC3(CCNCC3)CC2)n1)N1CCCCC1`, the cytotoxicity at 10 µM is -3.38%.

As for `CC(=O)NCCNC(=O)C1(N2CCCCC2)Cc2ccccc2C1`, the cytotoxicity at 10 µM is -6.53%.

`CCc1ccc2nc(NCCOCCO)cc(C)c2c1`: the cytotoxicity at 10 µM was -2.78%.

Turning to `Cc1nn(C)c2ncnc(N3CCCC(OCc4ccccn4)C3)c12` (stereo unspecified), the cytotoxicity at 10 µM is 7.96%.

Turning to `O=C(c1ccc(-c2cnco2)cc1)N1CCC(Nc2cccnn2)CC1`, the cytotoxicity at 10 µM was -0.692%.

For `COc1ncccc1NC(=O)N(Cc1ccccn1)C1CC1`, the cytotoxicity at 10 µM was 9.11%.

Consider `Cc1nn(C)c(C)c1C1CCCN1C(=O)c1ccc2c(c1)OCCO2` (stereo unspecified), for which the cytotoxicity at 10 µM is -10.6%.

`CN(CC(N)=O)CC(=O)N1CC=C(c2ccccc2)CC1`: the cytotoxicity at 10 µM was -5.1%.

Turning to `CN1CCC/C1=N\S(=O)(=O)c1ccc(NC(=O)c2ccsc2)cc1`, the cytotoxicity at 10 µM was 6.49%.

`CCc1nc(C)c(C(=O)N2CCCN(Cc3cnn(C)c3)CC2)s1`: the cytotoxicity at 10 µM was -2.41%.

With `CC(C)(C)NCc1ccc(OCc2ccc3c(c2)OCCO3)cc1`, the cytotoxicity at 10 µM is 1.99%.

Take `CN1CCC2(CC1)C(=O)N(c1cccnc1)c1ccc(F)cc12`: the cytotoxicity at 10 µM amounted to 3.65%.

As to `COCC(=O)N1CCN(Cc2cccnc2)c2ncccc2C1`, the cytotoxicity at 10 µM was found to be 10.2%.

On to `O=C(C1CCOCC1)N1C[C@@H]2[C@@H](C1)OCC(=O)N2Cc1ccncc1`, for which the cytotoxicity at 10 µM was -8.8%.

`COc1cccc(CN2CCC3(CC2)CCN(C(=O)[C@@H]2CCCO2)C3)c1`: the cytotoxicity at 10 µM stood at 0.523%.

Regarding `CC(=O)N1Cc2nccn2CC(CNC(=O)c2cccnc2)C1` (stereo unspecified), the cytotoxicity at 10 µM is -146%.

For `O=C(C1CCC1)N1CCO[C@H]2[C@H](OCCCn3cccn3)CC[C@@H]21`, the cytotoxicity at 10 µM was 16.7%.

In the case of `O=C(NC1CC1)[C@@H]1CCO[C@@H]2CCN(C3CCOCC3)C[C@H]21`, the cytotoxicity at 10 µM was -9.99%.

`Cc1ccsc1C(=O)N1CC[C@H]2CO[C@H](CN(C)C)[C@H]2C1`: the cytotoxicity at 10 µM came to 2.93%.

Regarding `CN(Cc1ccco1)C[C@@H]1OC[C@H]2CN(Cc3nccs3)CC[C@H]21`, the cytotoxicity at 10 µM was -5.46%.

Regarding `Cn1nnc2c1CCN(Cc1ccco1)C2COCc1ccccc1` (stereo unspecified), the cytotoxicity at 10 µM was -133%.

For the compound `CNCC(=O)N1CC(c2cc(Nc3nc(C)cs3)nc(C)n2)C1`, the cytotoxicity at 10 µM is -21.2%.

For the compound `CC(C)CCN1C[C@@H]2OCCN(c3ncc(F)cn3)[C@@H]2C1`, the cytotoxicity at 10 µM came to 4.91%.

Consider `Cc1cccc(CN2CCc3[nH]nc(C(=O)N(C)C)c3C2)n1`, for which the cytotoxicity at 10 µM was -0.596%.

`Cn1cc(CN2CC[C@@H]3[C@H]2CCC(=O)N3c2ccccc2)cn1`: the cytotoxicity at 10 µM stood at 7.42%.

Consider `Cc1cccc(CN2CCn3cc(Cn4cccn4)nc3C2)n1`, for which the cytotoxicity at 10 µM came to 3.27%.

With `CCc1cnc(N2C[C@@H]3C[C@H](C(=O)NC)[C@H](C2)O3)nc1`, the cytotoxicity at 10 µM stood at 9.76%.

Consider `CCc1cnc(N2C[C@@H]3C[C@H](C(=O)N(C)C)[C@H](C2)O3)nc1`, for which the cytotoxicity at 10 µM was -12.1%.
